Calls of active or inactive are those of the source. The calls are words filed in the database; no cut-off is given here.
How the values were obtained:
BMDC [1] = assay: Inhibition of LPS-induced immune response in C57BL/6 mouse BMDC assessed as reduction in IL-6 secretion at 25 uM treated 6 hrs post LPS-challenge measured after 30 mins by ELISA; assay type: functional, cell-based
Procedure, shortened: (§1)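 Bone marrow DCs from 6-week-old female C57BL/6 mice, RBC-lysed, cultured in RPMI-1640/10% FBS with 10 ng/mL rmGM-CSF, 37 °C, 5% CO2. Cells given LPS 50 ng/mL for 6 h, then 25 μM compound added for 30, 60, 90 or 120 min. Supernatant TNF-α, IL-6, IL-10, IL-12p70 measured by sandwich ELISA. Mean ± SEM, compared with LPS-only DCs.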

BMDC [2] = assay: Inhibition of Escherichia coli K1 infection-induced immune response in C57BL/6 mouse BMDC assessed as reduction in IL-6 secretion at 25 uM pretreated for 30 mins followed by Escherichia coli K1 infection for 6 hrs by ELISA; assay type: functional, cell-based
Procedure, shortened: (§2)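 BMDCs from C57BL/6 mice were given 25 μM compound and E. coli K1, […]. Timing was: compound 30 min before a 6 h infection; cotreatment for 6 h; or compound for 30–120 min with 6 h infection. Supernatant cytokines (TNF-α, IL-6, IL-10, IL-12p70) were measured by ELISA. At least three experiments in triplicate.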

BMDC [3] = assay: Inhibition of Escherichia coli K1 infection-induced immune response in C57BL/6 mouse BMDC assessed as increase in IL10 secretion at 25 uM pretreated for 60 to 120 mins followed by Escherichia coli K1 infection for 6 hrs by ELISA; assay type: functional, cell-based; procedure, shortened: as §2
BMDC [4] = assay: Inhibition of LPS-induced immune response in C57BL/6 mouse BMDC assessed as reduction in IL-12p70 secretion at 25 uM treated 6 hrs post LPS-challenge measured after 60 to 120 mins by ELISA; assay type: functional, cell-based; procedure, shortened: as §1
BMDC [5] = assay: Inhibition of LPS-induced immune response in C57BL/6 mouse BMDC assessed as reduction in TNFalpha secretion up to 25 uM pretreated for 30 mins followed by LPS-challenge measured after 6 hrs by ELISA; assay type: functional, cell-based
Procedure, shortened: (§3)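 Mouse BMDCs (female C57BL/6 bone marrow, GM-CSF-derived, ≥90% CD11c+ on day 7) pretreated 30 min with graded compound concentrations, then stimulated with LPS 50 ng/mL for 6 h. Supernatant TNF-α, IL-6, IL-10 and IL-12p70 quantified by sandwich ELISA. Mean ± SEM vs LPS-only cells; experiments repeated at least three times.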

[6] = target: T1, Toll-like receptor 4 (Mus musculus) (UniProt Q9QUK6); assay: Inhibition of LPS-induced TLR4 activation in C57BL/6 mouse BMDC assessed as reduction in IkappaBalpha degradation at 25 uM pretreated for 30 mins followed by LPS-challenge measured after 15 to 90 mins by Western blot analysis; assay type: cell-based
T1 sequence (whole entry): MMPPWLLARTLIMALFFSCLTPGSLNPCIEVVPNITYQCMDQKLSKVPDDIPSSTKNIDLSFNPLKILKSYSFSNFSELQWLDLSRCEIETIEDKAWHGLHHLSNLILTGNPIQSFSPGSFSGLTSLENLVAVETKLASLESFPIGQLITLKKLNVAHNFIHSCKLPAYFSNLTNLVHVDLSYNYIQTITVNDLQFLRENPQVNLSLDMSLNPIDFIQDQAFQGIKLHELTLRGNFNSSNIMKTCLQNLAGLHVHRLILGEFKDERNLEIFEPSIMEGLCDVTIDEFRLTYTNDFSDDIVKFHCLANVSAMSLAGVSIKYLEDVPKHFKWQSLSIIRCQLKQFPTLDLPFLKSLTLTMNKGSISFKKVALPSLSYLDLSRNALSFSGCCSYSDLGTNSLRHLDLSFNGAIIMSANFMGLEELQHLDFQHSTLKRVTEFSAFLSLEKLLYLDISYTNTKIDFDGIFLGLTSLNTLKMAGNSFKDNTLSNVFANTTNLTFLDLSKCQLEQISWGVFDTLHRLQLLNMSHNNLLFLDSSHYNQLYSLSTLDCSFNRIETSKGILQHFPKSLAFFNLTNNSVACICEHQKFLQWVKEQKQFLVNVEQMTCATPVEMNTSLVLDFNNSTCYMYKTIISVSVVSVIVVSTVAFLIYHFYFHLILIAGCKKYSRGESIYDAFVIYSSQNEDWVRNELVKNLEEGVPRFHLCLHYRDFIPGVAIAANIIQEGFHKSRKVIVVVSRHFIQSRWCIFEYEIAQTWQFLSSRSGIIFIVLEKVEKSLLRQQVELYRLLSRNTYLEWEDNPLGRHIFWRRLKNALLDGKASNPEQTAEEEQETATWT
Procedure, shortened: (§4)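 BMDCs were pretreated 30 min with 25 μM compound, then stimulated with LPS 50 ng·mL−1 for the indicated times. Lysates (25 μg protein) were run on 10% SDS-PAGE and immunoblotted for phospho/total ERK, JNK, p38 and Akt, plus COX-2, IκBα and α-tubulin, with ECL detection. Representative of three experiments.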

BMDC [7] = assay: Inhibition of LPS-induced immune response in C57BL/6 mouse BMDC assessed as increase in IL10 secretion up to 25 uM pretreated for 30 mins followed by LPS-challenge measured after 6 hrs by ELISA; assay type: functional, cell-based; procedure, shortened: as §3
BMDC [8] = assay: Inhibition of LPS-induced immune response in C57BL/6 mouse BMDC assessed as reduction in TNFalpha secretion at 25 uM treated 6 hrs post LPS-challenge measured after 30 mins by ELISA; assay type: functional, cell-based; procedure, shortened: as §1
[9] = target: T1, Toll-like receptor 4 (Mus musculus); assay: Inhibition of LPS-induced TLR4 activation in C57BL/6 mouse BMDC assessed as reduction in JNK1 phosphorylation at 25 uM pretreated for 30 mins followed by LPS-challenge measured after 15 to 90 mins by Western blot analysis; assay type: cell-based; procedure, shortened: as §4
BMDC [10] = assay: Inhibition of LPS-induced immune response in C57BL/6 mouse BMDC assessed as increase in IL10 secretion at 25 uM treated 6 hrs post LPS-challenge measured after 30 mins by ELISA; assay type: functional, cell-based; procedure, shortened: as §1
BMDC [11] = assay: Inhibition of Escherichia coli DH5alpha infection-induced immune response in C57BL/6 mouse BMDC assessed as increase in IL10 secretion at 25 uM pretreated for 30 mins followed by Escherichia coli DH5alpha infection for 6 hrs by ELISA; assay type: functional, cell-based
Procedure, shortened: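 C57BL/6 BMDCs received 25 μM compound and E. coli DH5α, 3 × 10^6 CFU·mL−1. Schedules were: compound 30 min before a 6 h infection; co-addition for 6 h; or compound for 30, 60, 90 or 120 min plus 6 h infection. Supernatant TNF-α, IL-6, IL-10 and IL-12p70 were measured by ELISA. At least three experiments in triplicate.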

[12] = target: Mitogen-activated protein kinase 8 (Homo sapiens) (UniProt P45983); assay: Binding affinity to human C-terminal His6-tagged JNK1alpha1 (1 to 364 residues) expressed in Escherichia coli by tryptophan fluorescence quenching assay
Mitogen-activated protein kinase 8 (Homo sapiens), sequence (P45983 whole entry, the tested form may be a part): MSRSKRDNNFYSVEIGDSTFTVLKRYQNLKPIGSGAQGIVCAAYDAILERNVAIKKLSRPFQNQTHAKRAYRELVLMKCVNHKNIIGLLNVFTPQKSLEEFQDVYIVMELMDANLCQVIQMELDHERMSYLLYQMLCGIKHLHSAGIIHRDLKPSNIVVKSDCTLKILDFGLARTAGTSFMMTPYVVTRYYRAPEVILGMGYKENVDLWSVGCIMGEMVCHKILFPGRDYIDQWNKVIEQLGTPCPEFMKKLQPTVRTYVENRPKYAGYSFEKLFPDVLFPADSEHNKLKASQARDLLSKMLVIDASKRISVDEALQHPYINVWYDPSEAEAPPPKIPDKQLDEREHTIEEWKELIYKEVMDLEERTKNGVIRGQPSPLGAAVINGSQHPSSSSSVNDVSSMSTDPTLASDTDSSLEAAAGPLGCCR
Procedure, shortened: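 C-terminally His6-tagged human JNK1 (10 μM) was titrated with compound (0–100 μM; final protein:inhibitor 1:10) in 50 mM sodium phosphate, 100 mM NaCl, pH 8.0, at 25 °C. Tryptophan emission was recorded at 290–600 nm with excitation at 290 nm.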

Compound: COc1ccc(-c2oc3cc(O)cc(O)c3c(=O)c2O)cc1O [TAMARIXETIN]
- inhibition (BMDC [1]): Active
- inhibition (BMDC [2]): Active
- inhibition (BMDC [3]): inactive
- inhibition (BMDC [4]): inactive
- inhibition (BMDC [5]): Active
- inhibition [6]: Active
- inhibition (BMDC [7]): Active
- inhibition (BMDC [8]): Active
- inhibition [9]: Active
- inhibition (BMDC [10]): Active
- inhibition (BMDC [11]): Active
- K [12]: 4.9 ×10⁵ /M

Source: ChEMBL document CHEMBL4145607, “Tamarixetin Exhibits Anti-inflammatory Activity and Prevents Bacterial Sepsis by Increasing IL-10 Production” (J Nat Prod, 2018)
